RAD52 anneal inh: RAD52 DNA annealing inhibitors, primary screen, biochemical, FRET, single point, set 2; inhibition, % at 18.7 µM; recombinant RAD52 DNA annealing, FRET fluorescence; DNA repair protein RAD52 homolog (Homo sapiens), P43351; actives 0.46% (n = 360,000);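 active means every replicate showing at least 50% inhibition; inconclusive means mean inhibition at least 50% but not in every replicate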
FN deposit inh: inhibitors of fibronectin matrix deposition, primary screen, AH1F cells, Alexa488-fibronectin fluorescence, plate reader. AH1F fibroblasts, overnight. inhibition, % at 12.6 µM. actives 0.086% (n = 350,000);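 active means mean inhibition across replicates of 30% or more, regardless of how many single replicates reach that level; inconclusive means mean under 30% yet at least half of replicates reach 30%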;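 further: positive control wells lacked labelled fibronectin entirely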
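Test system: AH1F fibroblast monolayer depositing Alexa488-labelled fibronectin into matrix. Input: 10000 cells per well. Technique: fluorescence, ex 485 nm, em 525 nm. Buffer or medium: DMEM plus 2% serum, read in PBS. Timing: 1 h cell adhesion before compound, then overnight fibronectin incubation. Compound: single dose, pinned. Read-out basis: inhibition from reduced deposited-fibronectin fluorescence.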
N-glyco inh: increase of ERlucT glycosylation luciferase signal, primary screen, N-linked glycosylation inhibitor project, D54 ERlucT cells, luminescence, set 2 | D54 ERlucT glycosylation luciferase reporter, 24 h; percent of 100 nM tunicamycin response | reporter increase, % at 12.5 µM | actives 0.23% (n = 360,000);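 active means mean luciferase reporter signal, scaled so untreated is 0 and the glycosylation-blocking control 100, at or above a set limit in every replicate; inconclusive means mean reaches the limit but not every replicate does; inactive means mean below the limit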;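 further: luciferase carries N-glycosylation sites so blocking glycosylation raises the light; 0% = median of neutral control wells and 100% = median of 100 nM tunicamycin wells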
CaV13 FRET inh: Primary screen for inhibitors of IQ motif and Ca2+-dependent inactivation inhibitor domain binding in CACNA1D, Förster resonance energy transfer in living cells, …. HEK cells, CFP/YFP FRET ICDI-IQ, plate reader, 10 min; percent FRET-ratio fall versus neutral wells. inhibition, % at 12.3 µM. actives 0.098% (n = 340,000);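 active means mean replicate inhibition of at least 30% and at least 1% of replicates passing that level; inconclusive means only one of the two criteria is met; inactive means neither criterion is met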;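 further: 0% = median of the neutral control wells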
RAD54 branch: inhibitors of human RAD54 branch migration, primary screen, biochemical, fluorescence, single point; actives 0.14% (n = 360,000); inhibition, % at 10.4 µM; AID 602329, 2012; RAD54 Holliday junction branch migration, FAM/BHQ fluorescence; DNA repair and recombination protein RAD54-like (Homo sapiens), Q92698;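 active means mean normalized replicate activity at least 40 and at least half of replicates scoring 40 or more; inconclusive means only one of the two criteria met; inactive means mean below 40 and under half of replicates reaching 40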;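 further: 0% = median of neutral control wells and 100% = median of positive control wells; inhibitors cause a drop in the FAM fluorescence signal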
Target sequence (Q92698 whole entry, looked up): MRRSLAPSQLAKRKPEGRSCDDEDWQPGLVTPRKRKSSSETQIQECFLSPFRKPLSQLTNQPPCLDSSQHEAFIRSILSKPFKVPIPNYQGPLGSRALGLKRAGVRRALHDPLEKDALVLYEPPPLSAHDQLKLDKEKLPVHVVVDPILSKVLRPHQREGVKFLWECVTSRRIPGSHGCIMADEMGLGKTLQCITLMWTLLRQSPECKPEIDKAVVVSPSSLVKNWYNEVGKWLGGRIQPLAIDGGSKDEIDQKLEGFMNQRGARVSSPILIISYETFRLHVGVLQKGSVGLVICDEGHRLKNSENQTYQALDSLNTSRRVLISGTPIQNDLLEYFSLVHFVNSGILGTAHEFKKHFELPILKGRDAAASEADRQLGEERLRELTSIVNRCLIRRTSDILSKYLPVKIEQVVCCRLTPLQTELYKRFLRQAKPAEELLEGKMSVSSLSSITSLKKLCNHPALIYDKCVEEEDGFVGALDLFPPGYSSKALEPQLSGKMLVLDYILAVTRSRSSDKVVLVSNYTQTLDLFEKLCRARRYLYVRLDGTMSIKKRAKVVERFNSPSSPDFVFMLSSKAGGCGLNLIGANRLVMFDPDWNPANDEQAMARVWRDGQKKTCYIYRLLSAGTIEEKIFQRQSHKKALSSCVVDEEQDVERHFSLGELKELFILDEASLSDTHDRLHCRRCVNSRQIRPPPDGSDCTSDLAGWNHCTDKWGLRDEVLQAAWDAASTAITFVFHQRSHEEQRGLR
Active calls of the source: *; u = inconclusive; x = no result given; + = active, no number; ! = repeats disagree. Rows were chosen to be rich in hits. Some 0.7% of all compounds tested hit in one or more screens of this group.

SMILES | RAD52 anneal inh | FN deposit inh | N-glyco inh | CaV13 FRET inh | RAD54 branch
CCN(CC)CCCNc1cc(C)c(C#N)c2nc3ccccc3n12 | -4 | -6 | 43* | -12 | 19
CO[C@@H]1CN(C)C(=O)c2cc(NS(=O)(=O)c3ccccc3Cl)ccc2OC[C@H](C)NC[C@@H]1C | -11 | 5 | x | x | 3
CC(=O)c1ccc(OCC(O)CN2CCN(CCN3C(=O)c4cccc5cccc(c45)C3=O)CC2)cc1 (stereo not drawn) | x | 0 | 56* | -4 | x
N#Cc1ccc(-c2ccc3c(c2)[C@@H]2[C@@H](CCN2S(=O)(=O)c2cccc(F)c2)[C@H](CO)N3)cc1 | -17 | 31* | x | x | 12
N#Cc1ccc(-c2ccc([C@@H]3[C@@H]4CN(S(=O)(=O)c5ccc(-c6ccccc6)cc5)C[C@H]3N4)cc2)cc1 | 79* | 1 | x | x | x
COc1ccc(NC(=O)Nc2ccc3c(c2)C(=O)N([C@@H](C)CO)C[C@H](C)[C@@H](CN(C)Cc2ccccc2)OCCCC[C@H](C)O3)cc1 | 32 | -7 | x | x | 1
Cc1nc(NC2=NCN(Cc3cccnc3)CN2)nc2ccccc12 | x | 8 | 1 | -6 | 6
O=C(N[C@@H]1CC[C@H](CCNC(=O)C2CCOCC2)O[C@@H]1CO)c1ccccn1 | -12 | -6 | x | x | 7
Cc1nc2ncccn2c1-c1csc(Nc2ccccc2)n1 | -1 | -14 | 9 | -4 | x
C[C@@H]1CCCCO[C@@H](CN(C)Cc2ccc3c(c2)OCO3)[C@@H](C)CN([C@@H](C)CO)C(=O)c2cc(NC(=O)Nc3ccc4c(c3)OCO4)ccc2O1 | 55* | 8 | x | x | 7
CN1CCN(C(c2ccccc2)c2nnnn2Cc2ccccc2)CC1 (stereo not drawn) | x | x | 0 | 0 | -5
O=S(=O)(c1ccccc1F)N1CC[C@H]2[C@H](CO)Nc3ccc(-c4cccc(F)c4)cc3[C@H]21 | -20 | 34* | x | x | 8
CCC(=O)NCCCNc1nc2c(C)cccc2cc1C#N | -16 | 1 | 4 | 46* | x
CN(C)C(=O)[C@H]1[C@H](CO)[C@H]2Cn3c(ccc(C4=CCCCC4)c3=O)[C@@H]1N2C | 63* | x | x | x | 5
CC(C)Nc1ccc(C(CC(N)=O)NC(=O)c2ccc(Br)cc2)cc1[N+](=O)[O-] (stereo not drawn) | 27 | -3 | 49* | -9 | -1
CCN1C(=O)Nc2cccc3cccc1c23 | -3 | 4 | 30* | -5 | 2
C[C@@H]1CN([C@@H](C)CO)C(=O)Cc2cc(NC(=O)CCN3CCOCC3)ccc2O[C@H]1CN(C)Cc1ccncc1 | 5 | x | x | x | 4
N#C[C@@H]1[C@@H](c2ccccc2-c2cccc(F)c2)[C@H](CO)N1C(=O)C1CCCC1 | 114* | -6 | x | x | x
CN1C(=O)c2cccc3c(S(=O)(=O)Nc4ccccn4)ccc1c23 | x | x | 41* | -2 | x
C[C@@H]1CN([C@@H](C)CO)C(=O)c2cc(NC(=O)NC3CCCCC3)ccc2O[C@H]1CN(C)Cc1ccc2c(c1)OCO2 | -4 | x | x | x | 29
CN1C=C/C(=C\c2cc[n+](C)c3ccccc23)c2ccccc21 | 79* | 0 | -7 | -19 | 82*
COc1ccc(-c2cc(-c3ccc(O)cc3)nc(N)c2C#N)cc1OC | -36 | -5 | 27* | x | 1
Cc1cc(C)cc(OCCCN2CCC(C(O)(c3ccccc3)c3ccccc3)CC2)c1 | 1 | 7 | x | -8 | x
N#C[C@H]1[C@@H](c2ccccc2-c2cccc(F)c2)[C@@H](CO)N1C(=O)C1CCCC1 | -18 | -9 | x | x | x
Cc1ccc(-c2ccc([C@@H]3[C@H](CO)N4CCCCN(S(=O)(=O)c5cccc(C)c5)C[C@@H]34)cc2)cc1 | 69* | x | x | x | 0
SMILES | RAD52 anneal inh | FN deposit inh | N-glyco inh | CaV13 FRET inh | RAD54 branch
CCOc1ccc2nc(NCCCNS(=O)(=O)c3ccc(C)cc3)c(C#N)cc2c1 | -23 | x | -4 | 32* | x
CO[C@H](CN(C)Cc1cc(F)ccc1F)[C@H](C)CN(C(=O)Nc1ccc(F)cc1)[C@H](C)CO | 4 | -2 | x | x | -1
COc1cccc(S(=O)(=O)Nc2ccc3c(c2)[C@H]2C[C@@H](CC(=O)NC4CCCCC4)O[C@H](CO)[C@H]2O3)c1 | 67* | x | x | x | -29
CO[C@H]1CN(C)C(=O)c2ccc(NC(=O)Cc3ccccc3)cc2OC[C@H](C)N(CC2CC2)C[C@@H]1C | -10 | -1 | x | x | x
COc1ccc(CN2C[C@H](C)[C@@H](OC)CN(C)C(=O)c3ccc(NC(=O)c4nc5ccccc5s4)cc3OC[C@@H]2C)cc1 | -15 | 9 | x | x | -2
Cc1ccc(C(=O)O/N=C/c2c(C(F)(F)F)nn(C)c2Sc2ccc(Cl)cc2)cc1 | x | x | 0 | -5 | 6
C[C@@H]1CN([C@H](C)CO)C(=O)c2cccc(NC(=O)Nc3ccc4c(c3)OCO4)c2O[C@H]1CN(C)CC1CCCCC1 | x | -11 | x | x | x
CCCN1CCc2c(sc(NC(=S)NC(=O)c3ccccc3)c2C#N)C1 | 33 | -3 | -5 | 16 | x
O=[N+]([O-])c1ccc(S(=O)Cc2ccccc2)c([N+](=O)[O-])c1 (stereo not drawn) | -5 | 37* | -14 | -7 | x
CN(C)CC(=O)N1CCCCN2[C@H](CO)[C@H](c3ccc(/C=C/c4ccccc4)cc3)[C@@H]2C1 | 55* | x | x | x | 16
Cc1ccccc1S(=O)(=O)N1[C@H](CO)[C@@H](c2ccc(C#CC3CCCC3)cc2)[C@@H]1C#N | -75 | -11 | x | x | x
CC(C)C#Cc1cnc2c(c1)C(=O)N([C@H](C)CO)C[C@@H](C)[C@@H](CN(C)C(=O)Nc1ccccc1)O2 | 7 | -4 | x | x | 14
C[C@H](CO)N1C[C@H](C)[C@@H](CN(C)C(=O)C2CCCCC2)Oc2ncc(/C=C/c3ccccc3)cc2C1=O | -4 | x | x | x | -2
C[C@@H]1CN([C@@H](C)CO)C(=O)Cc2cc(NS(C)(=O)=O)ccc2O[C@@H]1CN(C)C(=O)Nc1ccc2c(c1)OCO2 | x | x | x | x | 7
C[C@@H]1CN([C@H](C)CO)C(=O)c2cc(C#Cc3ccncc3)cnc2O[C@H]1CN(C)CC1CCOCC1 | -5 | 3 | x | x | -3
CN(C)S(=O)(=O)c1ccc(N2CCCC2)c(C(=O)Nc2nccs2)c1 | -6 | -9 | 79* | -2 | 3
Cc1ccc2c(c1)c1c(n2CC(O)Cn2c(C)nc3ccccc32)CCCC1 (stereo not drawn) | 41 | -6 | 0 | -7 | -8
Cc1ccc(-c2ccccc2[C@H]2[C@@H](CO)N(S(C)(=O)=O)[C@H]2C#N)cc1 | 101* | -8 | x | x | x
CC1=CC(=O)[C@@H](O)[C@@H](c2ccccc2Br)N1C | -11 | + | 3 | -4 | -3
C[C@@H]1CN([C@@H](C)CO)C(=O)c2cc(NS(=O)(=O)c3ccc(F)cc3)ccc2O[C@@H]1CN(C)S(=O)(=O)c1cn(C)cn1 | 8 | x | x | x | x
CCOC(=O)c1c(NC(C)=O)sc2c1CCC(C=O)=C2Sc1ccccc1 | -31 | x | 32* | -10 | -3

Screens (PubChem)
